Results taken from ChEMBL document CHEMBL3259704, “Second generation steroidal 4-aminoquinolines are potent, dual-target inhibitors of the botulinum neurotoxin serotype A metalloprotease and P. falciparum malaria” (J Med Chem, 2014).

Tests used:
[1] = target: Botulinum neurotoxin type A (Clostridium botulinum) (UniProt P0DPI0); assay: Inhibition of Clostridium botulinum recombinant BoNT/A light chain using N-terminal acetylated, C-terminal aminated SNAP-25 (187-203) as substrate at 20 uM by reverse-phase HPLC analysis
Botulinum neurotoxin type A (Clostridium botulinum), sequence (P0DPI0 2-448 limits assumed): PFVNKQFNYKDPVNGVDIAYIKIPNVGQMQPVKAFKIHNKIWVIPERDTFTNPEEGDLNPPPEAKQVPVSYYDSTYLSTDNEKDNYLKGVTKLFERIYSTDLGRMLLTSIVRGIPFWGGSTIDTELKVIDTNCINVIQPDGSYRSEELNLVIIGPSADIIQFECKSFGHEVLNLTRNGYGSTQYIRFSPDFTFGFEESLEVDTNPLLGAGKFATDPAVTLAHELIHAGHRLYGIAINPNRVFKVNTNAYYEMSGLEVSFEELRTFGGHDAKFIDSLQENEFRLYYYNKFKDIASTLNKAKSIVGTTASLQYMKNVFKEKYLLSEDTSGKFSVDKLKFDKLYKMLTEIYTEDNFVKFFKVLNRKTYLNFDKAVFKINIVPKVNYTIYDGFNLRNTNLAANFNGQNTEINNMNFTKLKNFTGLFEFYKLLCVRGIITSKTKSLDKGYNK
Procedure, shortened: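 Recombinant BoNT/A LC with SNAP-25 187–203 peptide substrate in 40 mM HEPES–0.05% Tween, pH 7.3, with 0.5 mg/mL BSA and 50 μM excess Zn, at 37 °C. Quenched with TFA; reverse-phase HPLC product/substrate peak areas give percent inhibition, run in duplicate.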

[2] = target: Botulinum neurotoxin type A (Clostridium botulinum, UniProt P0DPI0); assay: Inhibition of Clostridium botulinum recombinant BoNT/A light chain using N-terminal acetylated, C-terminal aminated SNAP-25 (187-203) as substrate by reverse-phase HPLC analysis
Botulinum neurotoxin type A, sequence (P0DPI0 2-448 limits assumed): as above
Procedure, shortened: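 Same HPLC LC cleavage assay (pH 7.3 HEPES/Tween, BSA, excess Zn, 37 °C). […] Ki comes from velocity versus substrate at several inhibitor levels, globally fit to a competitive model.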

Plasmodium falciparum [3] = assay: Antimalarial activity against CQ-resistant, MFQ-susceptible Plasmodium falciparum W2 clone Indochina 1 isolate assessed as inhibition of parasite proliferation by MSF assay; type: functional, organism-based
Procedure, shortened: (§1)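 SYBR Green I fluorescence (MSF) microtiter drug-sensitivity assay: malarial DNA content is the measure of in vitro parasite proliferation. Resistance index is the IC90 ratio of the resistant strain to D6.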

Plasmodium falciparum [4] = assay: Antimalarial activity against CQ, MFQ-susceptible Plasmodium falciparum D6 clone Sierra 1/UNC isolate assessed as inhibition of parasite proliferation by MSF assay; type: functional, organism-based; procedure, shortened: as §1
Plasmodium falciparum [5] = assay: Antimalarial activity against CQ, MFQ-resistant Plasmodium falciparum TM91C235 clone Southeast asian isolate assessed as inhibition of parasite proliferation by MSF assay; type: functional, organism-based; procedure, shortened: as §1
Plasmodium falciparum [6] = assay: Resistance index, ratio of IC90 for CQ, MFQ-resistant Plasmodium falciparum TM91C235 clone Southeast asian isolate to IC90 for CQ, MFQ-susceptible Plasmodium falciparum D6 clone Sierra 1/UNC isolate; type: functional; procedure, shortened: as §1
Plasmodium falciparum [7] = assay: Resistance index, ratio of IC90 for CQ-resistant, MFQ-susceptible Plasmodium falciparum W2 clone Indochina 1 isolate to IC90 for CQ, MFQ-susceptible Plasmodium falciparum D6 clone Sierra 1/UNC isolate; type: functional; procedure, shortened: as §1
HepG2 = assay: Cytotoxicity against human HepG2 cells assessed as cell viability after 48 hrs by MTT assay; type: cell-based; settings: HepG2, 48 h
[8] = Selectivity index, ratio of IC50 for human HepG2 cells to IC50 for CQ-resistant, MFQ-susceptible Plasmodium falciparum W2 clone Indochina 1 isolate; type: toxicity, cell-based; settings: read-out: Ratio IC50
[9] = Selectivity index, ratio of IC50 for human HepG2 cells to IC50 for CQ, MFQ-susceptible Plasmodium falciparum D6 clone Sierra 1/UNC isolate; type: toxicity, cell-based; settings: read-out: Ratio IC50
[10] = Selectivity index, ratio of IC50 for human HepG2 cells to IC50 for CQ, MFQ-resistant Plasmodium falciparum TM91C235 clone Southeast asian isolate; type: toxicity, cell-based; settings: read-out: Ratio IC50

Structure (SMILES)	inhibition [1] [%]	IC50 [2] [nM]	IC50 (Plasmodium falciparum [3]) [nM]	IC50 (Plasmodium falciparum [4]) [nM]	IC50 (Plasmodium falciparum [5]) [nM]	IC50 (HepG2) [nM]	selectivity ratio [8]	selectivity ratio [9]	selectivity ratio [10]	Ki [2] [nM]	also measured
CC(=O)O[C@H]1C[C@H]2[C@@H]([C@H](OC(C)=O)C[C@@H]3C[C@H](NS(C)(=O)=O)CC[C@@]32C)[C@@H]2CC[C@H]([C@H](C)CCCNCCNc3ccnc4cc(Cl)ccc34)[C@@]12C	74.4	5090	44.6	19.4	26.4	5850	131	301	222		IC90 (Plasmodium falciparum [3]): 71.1 nM; IC90 (Plasmodium falciparum [4]): 53 nM; IC90 (Plasmodium falciparum [5]): 45.6 nM; Ratio (Plasmodium falciparum [6]): 0.86; Ratio (Plasmodium falciparum [7]): 1.34
CC(=O)O[C@H]1C[C@H]2[C@@H]([C@H](OC(C)=O)C[C@@H]3C[C@H](NC(=O)OC(C)(C)C)CC[C@@]32C)[C@@H]2CC[C@H]([C@H](C)CCCN(C)CCCNc3ccnc4cc(Cl)ccc34)[C@@]12C	59.6	6620									
CC(=O)O[C@@H]1CC[C@@]2(C)[C@@H](C1)C[C@@H](OC(C)=O)[C@@H]1[C@@H]2C[C@H](OC(C)=O)[C@]2(C)[C@@H]([C@H](C)CCCNCCCCCCNc3ccnc4cc(Cl)ccc34)CC[C@@H]12	83.3		56.4	91	104	2640	47	29	25		
CC(=O)O[C@H]1C[C@H]2[C@@H]([C@H](OC(C)=O)C[C@@H]3C[C@@H](NCCCCCCNc4ccnc5cc(Cl)ccc45)CC[C@@]32C)[C@@H]2CC[C@H]([C@H](C)CCCNCCCCNc3ccnc4cc(Cl)ccc34)[C@@]12C	95.4									103	
CCN(CC)CCCC(C)Nc1ccnc2cc(Cl)ccc12 (stereo unspecified) [CHLOROQUINE]	6.51										IC90 (Plasmodium falciparum [3]): 698 nM; IC90 (Plasmodium falciparum [4]): 16.1 nM; IC90 (Plasmodium falciparum [5]): 373 nM
CC(=O)O[C@@H]1CC[C@@]2(C)[C@@H](C1)C[C@@H](OC(C)=O)[C@@H]1[C@@H]2C[C@H](OC(C)=O)[C@]2(C)[C@@H]([C@H](C)CCCNCCNc3ccnc4cc(Cl)ccc34)CC[C@@H]12	74	3800								6990	IC90 (Plasmodium falciparum [3]): 32.5 nM; IC90 (Plasmodium falciparum [4]): 34.2 nM; IC90 (Plasmodium falciparum [5]): 77.9 nM
CC(=O)O[C@@H]1CC[C@@]2(C)[C@@H](C1)C[C@@H](OC(C)=O)[C@@H]1[C@@H]2C[C@H](OC(C)=O)[C@]2(C)[C@@H]([C@H](C)CCCNCCCCNc3ccnc4cc(Cl)ccc34)CC[C@@H]12	69		23.9	46.5	54.5	2560	107	55	47		
N=C(N)c1ccc(Oc2ccc(-c3cc4ccc(C(=N)N)cc4[nH]3)cc2)cc1		2620									
CC(=O)O[C@H]1C[C@H]2[C@@H]([C@H](OC(C)=O)C[C@@H]3CC(=O)CC[C@@]32C)[C@@H]2CC[C@H]([C@H](C)CCCNCCCCNc3ccnc4cc(Cl)ccc34)[C@@]12C	81.5		175		214	1230	7	6	6		
CC(=O)O[C@H]1C[C@H]2[C@@H]([C@H](OC(C)=O)C[C@@H]3C[C@H](O)CC[C@@]32C)[C@@H]2CC[C@H]([C@H](C)CCCNCCCCNc3ccnc4cc(Cl)ccc34)[C@@]12C	80.8		33.8	52.1	56.3	1580	47	30	28		
CC(=O)O[C@H]1C[C@H]2[C@@H]([C@H](OC(C)=O)C[C@@H]3C[C@@H](NCCCCCCNc4ccnc5cc(Cl)ccc45)CC[C@@]32C)[C@@H]2CC[C@H]([C@H](C)CCCNCCCCCCNc3ccnc4cc(Cl)ccc34)[C@@]12C	89.6									389	
CC(=O)O[C@H]1C[C@H]2[C@@H]([C@H](OC(C)=O)C[C@@H]3C[C@H](O)CC[C@@]32C)[C@@H]2CC[C@H]([C@H](C)CCCNCCCCCCNc3ccnc4cc(Cl)ccc34)[C@@]12C	62.9		33.9	36.6	40.6	2040	60	56	50		
Clc1ccc2c(NCCNC34CC5CC(CC(C5)C3)C4)ccnc2c1		11800									
CC(=O)O[C@H]1C[C@H]2[C@@H]([C@H](OC(C)=O)C[C@@H]3C[C@H](NCCCCCCNc4ccnc5cc(Cl)ccc45)CC[C@@]32C)[C@@H]2CC[C@H]([C@H](C)CCCNCCCCNc3ccnc4cc(Cl)ccc34)[C@@]12C	93.7									300	
CC(=O)O[C@H]1C[C@H]2[C@@H]([C@H](OC(C)=O)C[C@@H]3C[C@H](NC(=O)OC(C)(C)C)CC[C@@]32C)[C@@H]2CC[C@H]([C@H](C)CCCN(CCCNc3ccnc4cc(Cl)ccc34)CCC[C@@H](C)[C@H]3CC[C@H]4[C@@H]5[C@H](OC(C)=O)C[C@@H]6C[C@H](NC(=O)OC(C)(C)C)CC[C@]6(C)[C@H]5C[C@H](OC(C)=O)[C@]34C)[C@@]12C	6.42				369	35400	96	96	96		
CC(=O)O[C@H]1C[C@H]2[C@@H]([C@H](OC(C)=O)C[C@@H]3C[C@@H](NCCCCNc4ccnc5cc(Cl)ccc45)CC[C@@]32C)[C@@H]2CC[C@H]([C@H](C)CCCNCCCCNc3ccnc4cc(Cl)ccc34)[C@@]12C	96.7									300	
CC(=O)O[C@H]1C[C@H]2[C@@H]([C@H](OC(C)=O)C[C@@H]3CC(=O)CC[C@@]32C)[C@@H]2CC[C@H]([C@H](C)CCCNCCCCCCNc3ccnc4cc(Cl)ccc34)[C@@]12C	77.2		42.1	47.5	51.6	1280	30	27	25		
CC(=O)O[C@H]1C[C@H]2[C@@H]([C@H](OC(C)=O)C[C@@H]3C[C@H](NC(=O)OC(C)(C)C)CC[C@@]32C)[C@@H]2CC[C@H]([C@H](C)CCCNCCCNc3ccnc4cc(Cl)ccc34)[C@@]12C	74.9	3240									
CC(=O)O[C@H]1C[C@H]2[C@@H]([C@H](OC(C)=O)C[C@@H]3C[C@H](NCCCCCCNc4ccnc5cc(Cl)ccc45)CC[C@@]32C)[C@@H]2CC[C@H]([C@H](C)CCCNCCCCCCNc3ccnc4cc(Cl)ccc34)[C@@]12C	95.5									285	
C[C@@H]1CC[C@H]2[C@@H](C)C(=O)O[C@@H]3O[C@@]4(C)CC[C@@H]1[C@]32OO4 [ARTEMISININ]			6.7	9	13.4						IC90 (Plasmodium falciparum [3]): 11.5 nM; IC90 (Plasmodium falciparum [4]): 12.8 nM; IC90 (Plasmodium falciparum [5]): 17.4 nM; Ratio (Plasmodium falciparum [6]): 1.36; Ratio (Plasmodium falciparum [7]): 0.9
